What was measured:
Type in all cases: toxicity, cell-based
U2OS [1] = test: Multiplex assay against U2OS; details: human
Procedure, shortened: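 Values for tubulin, mitochondrial-mass and membrane-permeability phenotypes are per cents of cells with healthy nuclei. These cells were identified by CellPathfinder machine-learning gating of live cells that had been stained at seeding with Hoechst33342, BioTracker Green Microtubule Cytoskeleton Dye, MitoTracker Red and Annexin V Alexa Fluor 680 and imaged on a CQ1 microscope at 37°C and 5% CO2 after compound addition. The gating first set Hoechst high-intensity objects apart from normal cells, then split normal cells into healthy, pyknosed or fragmented nuclei, and pyknosed cells into mitotic or apoptotic.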

HEK-293T = test: Incucyte cell viability with HEK293T; details: human, 10 µM, compound concentration 10 uM; note: filed as whole numbers so only -1 and 0 and 1 occur
U2OS [2] = test: Incucyte cell viability with U2OS; details: human, 10 µM, compound concentration 10 uM; note: filed as whole numbers so only -1 and 0 and 1 occur
Fibroblast = test: Incucyte cell viability with human fibroblast; details: 10 µM, compound concentration 10 uM; note: filed as whole numbers so only -1 and 0 and 1 occur
[3] = 12 h, 1 µM, compound concentration 1 uM, replicate 1
[4] = 12 h, 1 µM, compound concentration 1 uM, replicate 2
[5] = 12 h, 10 µM, compound concentration 10 uM, replicate 1
[6] = 12 h, 10 µM, compound concentration 10 uM, replicate 2
[7] = 24 h, 1 µM, compound concentration 1 uM, replicate 1
[8] = 24 h, 1 µM, compound concentration 1 uM, replicate 2
[9] = 24 h, 10 µM, compound concentration 10 uM, replicate 1
[10] = 24 h, 10 µM, compound concentration 10 uM, replicate 2
[11] = 6 h, replicate number 1, timepoint 6 hours
[12] = 12 h, replicate number 1, timepoint 12 hours
[13] = 18 h, replicate number 1, timepoint 18 hours
[14] = 24 h, replicate number 1, timepoint 24 hours

SMILES: COc1cc2c(Nc3ccc(NC(=O)c4ccccc4)cc3)ncnc2cc1OCCCN1CCOCC1
- Population Apoptotic (%) (U2OS [1]; [3]): 18%
- Population Fragmented Nuclei (%) (U2OS [1]; [3]): 8%
- Population Healthy Nuclei (%) (U2OS [1]; [3]): 77%
- Population Hoechst High Intensity Objects (%) (U2OS [1]; [3]): 1%
- Population Membrane Permeable-Phenotype (%) (U2OS [1]; [3]): 63%
- Population Mitochondria Different-Phenotype (%) (U2OS [1]; [3]): 24%
- Population Mitotic Cells (%) (U2OS [1]; [3]): 81%
- Population Normal (%) (U2OS [1]; [3]): 98%
- Population Pyknosed Nuclei (%) (U2OS [1]; [3]): 13%
- Population Tubulin-Different-Phenotype (%) (U2OS [1]; [3]): 99%
- Total Cell Count (U2OS [1]; [3]): 121
- Population Apoptotic (%) (U2OS [1]; [4]): 0%
- Population Fragmented Nuclei (%) (U2OS [1]; [4]): 20%
- Population Healthy Nuclei (%) (U2OS [1]; [4]): 74%
- Population Hoechst High Intensity Objects (%) (U2OS [1]; [4]): 12%
- Population Membrane Permeable-Phenotype (%) (U2OS [1]; [4]): 67%
- Population Mitochondria Different-Phenotype (%) (U2OS [1]; [4]): 14%
- Population Mitotic Cells (%) (U2OS [1]; [4]): 100%
- Population Normal (%) (U2OS [1]; [4]): 87%
- Population Pyknosed Nuclei (%) (U2OS [1]; [4]): 5%
- Population Tubulin-Different-Phenotype (%) (U2OS [1]; [4]): 92%
- Total Cell Count (U2OS [1]; [4]): 97
- Population Apoptotic (%) (U2OS [1]; [5]): 44%
- Population Fragmented Nuclei (%) (U2OS [1]; [5]): 5%
- Population Healthy Nuclei (%) (U2OS [1]; [5]): 86%
- Population Hoechst High Intensity Objects (%) (U2OS [1]; [5]): 3%
- Population Membrane Permeable-Phenotype (%) (U2OS [1]; [5]): 10%
- Population Mitochondria Different-Phenotype (%) (U2OS [1]; [5]): 24%
- Population Mitotic Cells (%) (U2OS [1]; [5]): 55%
- Population Normal (%) (U2OS [1]; [5]): 96%
- Population Pyknosed Nuclei (%) (U2OS [1]; [5]): 7%
- Total Cell Count (U2OS [1]; [5]): 215
- Population Apoptotic (%) (U2OS [1]; [6]): 0%
- Population Fragmented Nuclei (%) (U2OS [1]; [6]): 10%
- Population Healthy Nuclei (%) (U2OS [1]; [6]): 87%
- Population Hoechst High Intensity Objects (%) (U2OS [1]; [6]): 11%
- Population Membrane Permeable-Phenotype (%) (U2OS [1]; [6]): 13%
- Population Mitochondria Different-Phenotype (%) (U2OS [1]; [6]): 38%
- Population Mitotic Cells (%) (U2OS [1]; [6]): 100%
- Population Normal (%) (U2OS [1]; [6]): 88%
- Population Pyknosed Nuclei (%) (U2OS [1]; [6]): 2%
- Population Tubulin-Different-Phenotype (%) (U2OS [1]; [6]): 14%
- Total Cell Count (U2OS [1]; [6]): 115
- Population Apoptotic (%) (U2OS [1]; [7]): 19%
- Population Fragmented Nuclei (%) (U2OS [1]; [7]): 16%
- Population Healthy Nuclei (%) (U2OS [1]; [7]): 63%
- Population Hoechst High Intensity Objects (%) (U2OS [1]; [7]): 2%
- Population Membrane Permeable-Phenotype (%) (U2OS [1]; [7]): 48%
- Population Mitochondria Different-Phenotype (%) (U2OS [1]; [7]): 39%
- Population Mitotic Cells (%) (U2OS [1]; [7]): 80%
- Population Normal (%) (U2OS [1]; [7]): 97%
- Population Pyknosed Nuclei (%) (U2OS [1]; [7]): 19%
- Population Tubulin-Different-Phenotype (%) (U2OS [1]; [7]): 98%
- Total Cell Count (U2OS [1]; [7]): 129
- Population Apoptotic (%) (U2OS [1]; [8]): 26%
- Population Fragmented Nuclei (%) (U2OS [1]; [8]): 24%
- Population Healthy Nuclei (%) (U2OS [1]; [8]): 61%
- Population Hoechst High Intensity Objects (%) (U2OS [1]; [8]): 7%
- Population Membrane Permeable-Phenotype (%) (U2OS [1]; [8]): 44%
- Population Mitochondria Different-Phenotype (%) (U2OS [1]; [8]): 43%
- Population Mitotic Cells (%) (U2OS [1]; [8]): 73%
- Population Normal (%) (U2OS [1]; [8]): 92%
- Population Pyknosed Nuclei (%) (U2OS [1]; [8]): 14%
- Population Tubulin-Different-Phenotype (%) (U2OS [1]; [8]): 95%
- Total Cell Count (U2OS [1]; [8]): 108
- Population Apoptotic (%) (U2OS [1]; [9]): 18%
- Population Fragmented Nuclei (%) (U2OS [1]; [9]): 7%
- Population Healthy Nuclei (%) (U2OS [1]; [9]): 83%
- Population Hoechst High Intensity Objects (%) (U2OS [1]; [9]): 8%
- Population Membrane Permeable-Phenotype (%) (U2OS [1]; [9]): 13%
- Population Mitochondria Different-Phenotype (%) (U2OS [1]; [9]): 37%
- Population Mitotic Cells (%) (U2OS [1]; [9]): 81%
- Population Normal (%) (U2OS [1]; [9]): 91%
- Population Pyknosed Nuclei (%) (U2OS [1]; [9]): 9%
- Population Tubulin-Different-Phenotype (%) (U2OS [1]; [9]): 18%
- Total Cell Count (U2OS [1]; [9]): 237
- Population Apoptotic (%) (U2OS [1]; [10]): 25%
- Population Fragmented Nuclei (%) (U2OS [1]; [10]): 14%
- Population Healthy Nuclei (%) (U2OS [1]; [10]): 77%
- Population Hoechst High Intensity Objects (%) (U2OS [1]; [10]): 10%
- Population Membrane Permeable-Phenotype (%) (U2OS [1]; [10]): 14%
- Population Mitochondria Different-Phenotype (%) (U2OS [1]; [10]): 25%
- Population Mitotic Cells (%) (U2OS [1]; [10]): 75%
- Population Normal (%) (U2OS [1]; [10]): 89%
- Population Pyknosed Nuclei (%) (U2OS [1]; [10]): 8%
- Population Tubulin-Different-Phenotype (%) (U2OS [1]; [10]): 22%
- Total Cell Count (U2OS [1]; [10]): 115
- Growth Rate (HEK-293T; [11]): 0
- Growth Rate (HEK-293T; [12]): 0
- Growth Rate (HEK-293T; [13]): 0
- Growth Rate (HEK-293T; [14]): 0
- Growth Rate (U2OS [2]; 0 h, replicate number 1, timepoint 0 hours): 1
- Growth Rate (U2OS [2]; [11]): 1
- Growth Rate (U2OS [2]; [12]): 0
- Growth Rate (U2OS [2]; [13]): 0
- Growth Rate (U2OS [2]; 18 h, replicate number 2, timepoint 18 hours): 1
- Growth Rate (U2OS [2]; [14]): 0
- Growth Rate (U2OS [2]; 24 h, replicate number 2, timepoint 24 hours): 1
- Growth Rate (Fibroblast; 0 h, replicate number 2, timepoint 0 hours): 1
- Growth Rate (Fibroblast; [11]): 0
- Growth Rate (Fibroblast; [12]): 0
- Growth Rate (Fibroblast; [13]): 0
- Growth Rate (Fibroblast; [14]): 0

— ChEMBL document CHEMBL4689842, “EUbOPEN Chemogenomics Library wave 1” (2021)
